ChEMBL document CHEMBL5058577, “EUbOPEN Chemogenomics Library 2 (Multiplex)” (2022)

System: Fibroblast
Test: Multiplex assay against human fibroblast
Format: toxicity, cell-based
In short: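 Cells stained live at seeding with Hoechst33342, BioTracker Green Microtubule Cytoskeleton Dye, MitoTracker Red and Annexin V Alexa Fluor 680 were imaged on a CQ1 microscope at 37°C and 5% CO2 after compound addition. Their classification by CellPathfinder machine-learning gating ran from Hoechst high-intensity objects versus normal cells, to healthy, pyknosed or fragmented nuclei among normal cells, to mitotic or apoptotic among pyknosed cells. Tubulin, mitochondrial-mass and membrane-permeability phenotypes are per cents of healthy-nucleus cells.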

[1] = 12 h, 1 µM, compound concentration 1 uM, replicate 1
[2] = 12 h, 1 µM, compound concentration 1 uM, replicate 2
[3] = 12 h, 10 µM, compound concentration 10 uM, replicate 1
[4] = 12 h, 10 µM, compound concentration 10 uM, replicate 2
[5] = 24 h, 1 µM, compound concentration 1 uM, replicate 1
[6] = 24 h, 1 µM, compound concentration 1 uM, replicate 2
[7] = 24 h, 10 µM, compound concentration 10 uM, replicate 1
[8] = 24 h, 10 µM, compound concentration 10 uM, replicate 2
[9] = 48 h, 1 µM, compound concentration 1 uM, replicate 1
[10] = 48 h, 1 µM, compound concentration 1 uM, replicate 2
[11] = 48 h, 10 µM, compound concentration 10 uM, replicate 1
[12] = 48 h, 10 µM, compound concentration 10 uM, replicate 2

## NCCc1cn(S(=O)(=O)c2c(Cl)nc3sccn23)c2ccccc12.O=C(O)C(=O)O
[1]
  Population Apoptotic (%): 45%
  Population Fragmented Nuclei (%): 20%
  Population Healthy Nuclei (%): 65%
  Population Hoechst High Intensity Objects (%): 4%
  Population Membrane Permeable-Phenotype (%): 0%
  Population Mitochondria Different-Phenotype (%): 5%
  Population Mitotic Cells (%): 55%
  Population Normal (%): 95%
  Population Pyknosed Nuclei (%): 14%
  Population Tubulin-Different-Phenotype (%): 40%
  Total Cell Count: 146
[2]
  Population Fragmented Nuclei (%): 34%
  Population Healthy Nuclei (%): 37%
  Population Hoechst High Intensity Objects (%): 3%
  Population Membrane Permeable-Phenotype (%): 13%
  Population Mitochondria Different-Phenotype (%): 8%
  Population Mitotic Cells (%): 54%
  Population Normal (%): 96%
  Population Pyknosed Nuclei (%): 28%
  Population Tubulin-Different-Phenotype (%): 62%
  Total Cell Count: 170
[3]
  Population Apoptotic (%): 78%
  Population Fragmented Nuclei (%): 20%
  Population Healthy Nuclei (%): 56%
  Population Hoechst High Intensity Objects (%): 6%
  Population Membrane Permeable-Phenotype (%): 0%
  Population Mitochondria Different-Phenotype (%): 40%
  Population Mitotic Cells (%): 21%
  Population Normal (%): 93%
  Population Pyknosed Nuclei (%): 22%
  Population Tubulin-Different-Phenotype (%): 90%
  Total Cell Count: 177
[4]
  Population Apoptotic (%): 57%
  Population Fragmented Nuclei (%): 24%
  Population Healthy Nuclei (%): 44%
  Population Membrane Permeable-Phenotype (%): 5%
  Population Mitochondria Different-Phenotype (%): 34%
  Population Mitotic Cells (%): 42%
  Population Pyknosed Nuclei (%): 30%
  Population Tubulin-Different-Phenotype (%): 89%
  Total Cell Count: 219
[5]
  Population Apoptotic (%): 50%
  Population Fragmented Nuclei (%): 21%
  Population Healthy Nuclei (%): 64%
  Population Hoechst High Intensity Objects (%): 3%
  Population Membrane Permeable-Phenotype (%): 0%
  Population Mitochondria Different-Phenotype (%): 13%
  Population Mitotic Cells (%): 50%
  Population Normal (%): 96%
  Population Pyknosed Nuclei (%): 13%
  Population Tubulin-Different-Phenotype (%): 42%
  Total Cell Count: 156
[6]
  Population Apoptotic (%): 46%
  Population Fragmented Nuclei (%): 35%
  Population Healthy Nuclei (%): 44%
  Population Hoechst High Intensity Objects (%): 4%
  Population Membrane Permeable-Phenotype (%): 18%
  Population Mitochondria Different-Phenotype (%): 11%
  Population Mitotic Cells (%): 53%
  Population Normal (%): 95%
  Population Pyknosed Nuclei (%): 20%
  Population Tubulin-Different-Phenotype (%): 70%
  Total Cell Count: 166
[7]
  Population Apoptotic (%): 77%
  Population Fragmented Nuclei (%): 22%
  Population Healthy Nuclei (%): 62%
  Population Hoechst High Intensity Objects (%): 3%
  Population Membrane Permeable-Phenotype (%): 0%
  Population Mitochondria Different-Phenotype (%): 58%
  Population Mitotic Cells (%): 22%
  Population Normal (%): 96%
  Population Pyknosed Nuclei (%): 14%
  Population Tubulin-Different-Phenotype (%): 89%
  Total Cell Count: 193
[8]
  Population Apoptotic (%): 72%
  Population Fragmented Nuclei (%): 30%
  Population Healthy Nuclei (%): 51%
  Population Hoechst High Intensity Objects (%): 7%
  Population Membrane Permeable-Phenotype (%): 5%
  Population Mitochondria Different-Phenotype (%): 32%
  Population Mitotic Cells (%): 27%
  Population Normal (%): 92%
  Population Pyknosed Nuclei (%): 18%
  Population Tubulin-Different-Phenotype (%): 81%
  Total Cell Count: 237
[9]
  Population Apoptotic (%): 50%
  Population Fragmented Nuclei (%): 27%
  Population Healthy Nuclei (%): 63%
  Population Hoechst High Intensity Objects (%): 4%
  Population Membrane Permeable-Phenotype (%): 2%
  Population Mitochondria Different-Phenotype (%): 3%
  Population Mitotic Cells (%): 50%
  Population Normal (%): 95%
  Population Pyknosed Nuclei (%): 9%
  Population Tubulin-Different-Phenotype (%): 46%
  Total Cell Count: 177
[10]
  Population Apoptotic (%): 54%
  Population Fragmented Nuclei (%): 38%
  Population Healthy Nuclei (%): 47%
  Population Hoechst High Intensity Objects (%): 6%
  Population Membrane Permeable-Phenotype (%): 9%
  Population Mitochondria Different-Phenotype (%): 17%
  Population Mitotic Cells (%): 45%
  Population Normal (%): 93%
  Population Pyknosed Nuclei (%): 14%
  Population Tubulin-Different-Phenotype (%): 58%
  Total Cell Count: 166
[11]
  Population Apoptotic (%): 85%
  Population Fragmented Nuclei (%): 22%
  Population Healthy Nuclei (%): 65%
  Population Hoechst High Intensity Objects (%): 7%
  Population Membrane Permeable-Phenotype (%): 0%
  Population Mitochondria Different-Phenotype (%): 43%
  Population Mitotic Cells (%): 14%
  Population Normal (%): 92%
  Population Pyknosed Nuclei (%): 12%
  Population Tubulin-Different-Phenotype (%): 92%
  Total Cell Count: 189
[12]
  Population Apoptotic (%): 75%
  Population Fragmented Nuclei (%): 31%
  Population Healthy Nuclei (%): 59%
  Population Hoechst High Intensity Objects (%): 3%
  Population Membrane Permeable-Phenotype (%): 3%
  Population Mitochondria Different-Phenotype (%): 24%
  Population Mitotic Cells (%): 25%
  Population Normal (%): 96%
  Population Pyknosed Nuclei (%): 8%
  Population Tubulin-Different-Phenotype (%): 74%
  Total Cell Count: 241
